Converted amounts (≈) assume the structure as drawn. The source made the active and inactive calls. The calls are words filed in the database; no cut-off is given here. Peptide text beside a SMILES is read from it. * marks the point of attachment. X1 = CCN(CC)c1ccc2cc(-n3cc(CCC(=O)*)nn3)c(=O)oc2c1; Pent4ynoyl = C#CCCC(=O)*
What was measured:
[1] = system: Cryptococcus gattii species complex; experiment: Antifungal activity against Cryptococcus gattii ICB 181 after 72 hrs by microdilution method; type: functional, Cryptococcus bacillisporus; conditions: ICB 181, 72 h
In short: (§1)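 Broth microdilution susceptibility per CLSI M27-A3; MIC reported in […]. Panel includes C. gattii strains (one fluconazole-resistant, L27/01F) and C. neoformans ATCC strains; fluconazole run as reference drug.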

[2] = system: Cryptococcus gattii species complex; experiment: Antifungal activity against fluconazole-resistant Cryptococcus gattii L27/01F after 72 hrs by microdilution method; type: functional, Cryptococcus bacillisporus
In short: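 Broth microdilution susceptibility test following the CLSI M27-A3 standard; the MIC is reported in […]. Fluconazole is run in parallel as the reference drug across the C. gattii and C. neoformans strain panel.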

[3] = system: Cryptococcus gattii species complex; experiment: Antifungal activity against Cryptococcus gattii L27/01 after 72 hrs by microdilution method; type: functional, Cryptococcus bacillisporus; conditions: L27/01, 72 h; in short: as §1
[4] = system: Cryptococcus gattii species complex; experiment: Antifungal activity against Cryptococcus gattii 196L/03 after 72 hrs by microdilution method; type: functional, Cryptococcus bacillisporus; conditions: 196L/03, 72 h; in short: as §1
[5] = system: Cryptococcus gattii species complex; experiment: Antifungal activity against Cryptococcus gattii 547/OTT after 72 hrs by microdilution method; type: functional, Cryptococcus bacillisporus; in short: as §1
Cryptococcus neoformans [6] = experiment: Antifungal activity against Cryptococcus neoformans ATCC 62066 after 72 hrs by microdilution method; type: functional; conditions: ATCC 62066, 72 h; in short: as §1
Cryptococcus neoformans [7] = experiment: Antifungal activity against Cryptococcus neoformans ATCC 24067 after 72 hrs by microdilution method; type: functional; conditions: ATCC 24067, 72 h; in short: as §1
Cryptococcus neoformans [8] = experiment: Antifungal activity against Cryptococcus neoformans ATCC 96806 after 72 hrs by microdilution method; type: functional; conditions: ATCC 96806, 72 h; in short: as §1
[9] = system: Cryptococcus gattii species complex; experiment: Antifungal activity against Cryptococcus gattii 29/10893 after 72 hrs by microdilution method; type: functional, Cryptococcus bacillisporus; conditions: 29/10893, 72 h; in short: as §1
[10] = system: Cryptococcus gattii species complex; experiment: Antifungal activity against Cryptococcus gattii L24/01 after 72 hrs by microdilution method; type: functional, Cryptococcus bacillisporus; conditions: L24/01, 72 h; in short: as §1
Cryptococcus gattii = experiment: Antifungal activity against Cryptococcus gattii ATCC 24065 after 72 hrs by microdilution method; conditions: ATCC 24065, 72 h
[11] = system: Cryptococcus gattii species complex; experiment: Antifungal activity against Cryptococcus gattii L135/03 after 72 hrs by microdilution method; type: functional, Cryptococcus bacillisporus; conditions: L135/03, 72 h; in short: as §1
Cryptococcus neoformans [12] = experiment: Antifungal activity against Cryptococcus neoformans ATCC 28957 after 72 hrs by microdilution method; type: functional; conditions: ATCC 28957, 72 h; in short: as §1
[13] = system: Cryptococcus bacillisporus; experiment: Antifungal activity against Cryptococcus gattii ATCC 32608 after 72 hrs by microdilution method; type: functional; conditions: ATCC 32608, 72 h; in short: as §1
[14] = system: Cryptococcus gattii species complex; experiment: Antifungal activity against Cryptococcus gattii LMM 818 after 72 hrs by microdilution method; type: functional, Cryptococcus bacillisporus; conditions: LMM 818, 72 h; in short: as §1
[15] = system: Cryptococcus gattii species complex; experiment: Antifungal activity against Cryptococcus gattii L28/02 after 72 hrs by microdilution method; type: functional, Cryptococcus bacillisporus; conditions: L28/02, 72 h; in short: as §1
[16] = system: Cryptococcus gattii species complex; experiment: Antifungal activity against Cryptococcus gattii 1913ER after 72 hrs by microdilution method; type: functional, Cryptococcus bacillisporus; in short: as §1
[17] = system: Cryptococcus gattii species complex; experiment: Antifungal activity against Cryptococcus gattii 23/10993 after 72 hrs by microdilution method; type: functional, Cryptococcus bacillisporus; conditions: 23/10993, 72 h; in short: as §1
[18] = system: Cryptococcus bacillisporus; experiment: Induction of reactive oxygen species formation in Cryptococcus gattii ATCC 32608 at MIC after 0.5 to 1 hr by dichlorofluorescein diacetate probe-based fluorometric assay relative to control; type: functional, organism-based
In short: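 Endogenous ROS in C. gattii ATCC 32608 cells treated at the compound's MIC, measured fluorometrically (signal proportional to ROS accumulation); untreated cells and compound alone measured for baseline; group differences tested statistically.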

[19] = Induction of reactive oxygen species formation after 0.5 to 1 hr by dichlorofluorescein diacetate probe-based fluorometric assay; type: physicochemical

Row | Compound | MIC [1] [µM] | MIC [2] [µM] | MIC [3] [µM] | MIC [4] [µM] | MIC [5] [µM] | MIC (Cryptococcus neoformans [6]) [µM] | MIC (Cryptococcus neoformans [7]) [µM] | MIC (Cryptococcus neoformans [8]) [µM] | MIC [9] [µM] | MIC [10] [µM] | MIC (Cryptococcus gattii) [µM] | MIC [11] [µM] | MIC (Cryptococcus neoformans [12]) [µM] | MIC [13] [µM] | MIC [14] [µM] | MIC [15] [µM] | MIC [16] [µM] | MIC [17] [µM] | Activity [18] | Activity [19]
1 | CCN(CC)c1ccc2cc(N=[N+]=[N-])c(=O)oc2c1 | > 990 | > 990 | > 990 | > 990 | > 990 | > 990 | > 990 | > 990 | > 990 | > 990 | > 990 | > 990 | > 990 | > 990 | > 990 | > 990 | > 990 | > 990 | – | –
2 | CCN(CC)c1ccc2cc(-n3cc(CCCO)nn3)c(=O)oc2c1 | > 750 | > 750 | > 750 | > 750 | > 750 | > 750 | > 750 | > 750 | > 750 | > 750 | > 750 | > 750 | > 750 | > 750 | > 750 | > 750 | > 750 | > 750 | Active | –
3 | C#CCCC(=O)N[C@@H](CCCNC(=N)N)C(=O)N[C@@H](C)C(=O)N[C@@H](CCCCN)C(=O)N[C@@H](CCCNC(=N)N)C(=O)N[C@@H](CCCNC(=N)N)C(=O)N[C@@H](CCSC)C(=O)N[C@@H](CCC(N)=O)C(=O)N[C@@H](Cc1ccc(O)cc1)C(N)=O (Pent4ynoyl-RAKRRMQY-NH2) | > 220 | > 220 | > 220 | > 220 | > 220 | > 220 | > 220 | > 220 | > 220 | > 220 | > 220 | > 220 | > 220 | > 220 | > 220 | > 220 | > 220 | > 220 | – | –
4 | CCN(CC)c1ccc2cc(-n3cc(CCC(=O)N[C@@H](CCCNC(=N)N)C(=O)N[C@@H](C)C(=O)N[C@@H](CCCCN)C(=O)N[C@@H](CCCNC(=N)N)C(=O)N[C@@H](CCCNC(=N)N)C(=O)N[C@@H](CCSC)C(=O)N[C@@H](CCC(N)=O)C(=O)N[C@@H](Cc4ccc(O)cc4)C(N)=O)nn3)c(=O)oc2c1 (X1-RAKRRMQY-NH2) | 90 (≈ 130 µg/mL) | 90 (≈ 130 µg/mL) | 40 (≈ 57.8 µg/mL) | 40 (≈ 57.8 µg/mL) | 40 (≈ 57.8 µg/mL) | 90 (≈ 130 µg/mL) | 90 (≈ 130 µg/mL) | 90 (≈ 130 µg/mL) | 90 (≈ 130 µg/mL) | 90 (≈ 130 µg/mL) | 180 (≈ 260 µg/mL) | 40 (≈ 57.8 µg/mL) | 90 (≈ 130 µg/mL) | 90 (≈ 130 µg/mL) | 180 (≈ 260 µg/mL) | 90 (≈ 130 µg/mL) | 180 (≈ 260 µg/mL) | 180 (≈ 260 µg/mL) | Active | Not Active
5 | OC(Cn1cncn1)(Cn1cncn1)c1ccc(F)cc1F [FLUCONAZOLE] | 50 (≈ 15.3 µg/mL) | 420 (≈ 129 µg/mL) | 100 (≈ 30.6 µg/mL) | 100 (≈ 30.6 µg/mL) | 100 (≈ 30.6 µg/mL) | 30 (≈ 9.19 µg/mL) | 20 (≈ 6.13 µg/mL) | 150 (≈ 45.9 µg/mL) | 30 (≈ 9.19 µg/mL) | 50 (≈ 15.3 µg/mL) | 10 (≈ 3.06 µg/mL) | 50 (≈ 15.3 µg/mL) | 3 (≈ 0.919 µg/mL) | 50 (≈ 15.3 µg/mL) | 100 (≈ 30.6 µg/mL) | 100 (≈ 30.6 µg/mL) | 50 (≈ 15.3 µg/mL) | 50 (≈ 15.3 µg/mL) | – | –
6 | H-RAKRRMQY-NH2 | > 230 | > 230 | > 230 | > 230 | > 230 | > 230 | > 230 | > 230 | > 230 | > 230 | > 230 | > 230 | > 230 | > 230 | > 230 | > 230 | > 230 | > 230 | – | –

From ChEMBL document CHEMBL3425414, “Synthesis of a New Peptide-Coumarin Conjugate: A Potential Agent against Cryptococcosis” (ACS Med Chem Lett, 2015)
